This is a sample that favours compounds with a hit; in the whole collection about 2.3% have one here.
PAX8 inh HTS = inhibitors of PAX8-driven TPO luciferase reporter, primary screen, RMG-I cells, single concentration; AID 652154, 2013; 1.2% of 360,000 active; SteadyGlo, 24 h; inhibition, % at 12.6 µM;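 active = mean replicate inhibition at least 60% with every replicate also reaching 60%; inconclusive = only one of the two criteria is met; inactive = mean below 60% and not all replicates reaching 60%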;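 also: luciferase light reporting Pax8 driven TPO promoter activity; plate controls were median of neutral control wells for no effect and mitoxantrone controls for full effect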
CFTR F508del cor = F508del CFTR correction, initial screen, CFBE line, single point; CFBE cells, YFP halide quenching; stimulated with forskolin plus potentiator P3; % fluorescence drop versus neutral controls; activity (quench increase), % at 7.58 µM; 0.36% of 350,000 active;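 active = mean added fluorescence quench of at least 8% versus neutral control, with both replicates also reaching 8%; inconclusive = only one of the mean or replicate conditions met; inactive = mean below 8% and not both replicates reaching 8%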;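 also: cells transiently co-express mutant CFTR-F508del with the halide-sensitive YFP; corrector assay measuring rescue of mutant channel to the surface after 24 h compound exposure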
FN deposit inh = inhibitors of fibronectin matrix deposition, primary screen, AH1F cells, Alexa488-fibronectin fluorescence, plate reader; AH1F fibroblasts, overnight; inhibition, % at 12.6 µM; 0.086% of 350,000 active; AID 743247, 2014;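 active = mean inhibition across replicates of 30% or more, regardless of how many single replicates reach that level; inconclusive = mean under 30% yet at least half of replicates reach 30%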;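 also: positive control wells lacked labelled fibronectin entirely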
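Test system: AH1F fibroblast monolayer depositing Alexa488-labelled fibronectin into matrix. Input: 10000 cells per well. Technique: fluorescence, ex 485 nm, em 525 nm. Buffer or medium: DMEM plus 2% serum, read in PBS. Timing: 1 h cell adhesion before compound, then overnight fibronectin incubation. Compound: single dose, pinned. Read-out basis: inhibition from reduced deposited-fibronectin fluorescence.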
EWS-Fli block = EWS/Fli-driven NR0B1 reporter inhibitors, primary screen, A673 cells, NR0B1 luciferase, luminescence, MLPCN library; 0.67% of 350,000 active; inhibition, % at 12.6 µM; AID 651661, 2012; viability-normalised;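 active = mean inhibition of at least 50% after viability correction, with every replicate also passing that limit; inconclusive = mean reaches 50% but only one of two replicates passes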;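 also: firefly luciferase signal divided by Alamar Blue viability fluorescence both relative to DMSO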
PGC1a acetyl inh = inhibitors of PGC1a acetylation signal, primary screen, cell-based, U2OS, AlphaScreen, inhibitor mode. AlphaScreen anti-acetyl-lysine; with virally co-expressed GCN5 acetyltransferase. inhibition, % at 15.6 µM. 0.17% of 350,000 active;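 active = every replicate shows inhibition of at least 40%; inconclusive = mean inhibition at least 40% but some replicate below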;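 also: 0% = neutral control wells and 100% = positive control wells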
HIV Env fusion = inhibitors of HIV-1 Env-driven cell-cell fusion, primary screen, HeLa-JRFL effector, CEM21 target cells, luciferase; inhibition, % at 12.3 µM; 1.1% of 360,000 active; AID 651610, 2012;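 active = mean replicate inhibition score of at least 50 and every replicate individually at or above 50; inconclusive = only one of the two criteria met; inactive = mean below 50 and not all replicates reaching 50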;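 also: 0% = plate neutral controls and 100% = maraviroc near 300 nM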
Starred values were filed as active, the others as inactive; i = inactive; ? = inconclusive; · = not tested or not shown; [ ] = remark or other dose.

SMILES	PAX8 inh HTS	CFTR F508del cor	FN deposit inh	EWS-Fli block	PGC1a acetyl inh	HIV Env fusion
O=C(c1ccccc1)C(CN1CCCCC1)c1ccccc1 (stereo unspecified)	69*	-11	-4	69*	-21	-141
C[C@@H]1CCCCO[C@H](CN(C)Cc2ccc(Cl)c(Cl)c2)[C@H](C)CN([C@@H](C)CO)C(=O)c2cc(NC(=O)Nc3ccc(F)cc3)ccc2O1	75*	-1	·	4	?	-47
Cc1ccc(NC(=O)CN(C)C(=O)Cn2ncc(Cl)c(Cl)c2=O)cc1	93*	·	36*	·	·	-53
COc1ccc2c3c(n(C)c2c1)[C@H](CO)NCC31CN(S(=O)(=O)c2ccc(C)cc2)C1	·	·	6	·	·	·
Cc1cc(C(=O)N2CCN(C(c3ccccc3)c3ccccc3)CC2)no1	·	·	·	·	-6	·
CON(C)c1nc(OCCNC(=O)COc2ccc(Cl)cc2C)nc(N(C)C)n1	6	·	0	·	-10	163*
CC(=O)N1CCN(C(=O)c2cc(C)nc3ccccc23)CC1	5	-3	-2	5	·	17
Cc1noc(C)c1NC(=O)Nc1ccc2c(c1)C(=O)N([C@@H](C)CO)C[C@@H](C)[C@@H](CN(C)C(=O)Nc1ccc3c(c1)OCO3)OCCCC[C@@H](C)O2	·	0	3	-9	3	23[16.7 µM]
O=C(C[C@@H]1CC[C@H]2[C@@H](COC[C@H](O)CN2CC2CCOCC2)O1)N1CCOCC1	-10	3	-1	7	5	·
CCOC(=O)NC(=O)/C(C#N)=N\Nc1ccc(Cl)cc1	·	·	·	·	9	·
CC1(C)N=C(N)N=C(N)N1c1ccc(Oc2ccc(Cl)cc2)c(Cl)c1	60*	-2	-7	48	3	28
CCN(CC)c1ccc(NC2=C(Cl)C(=O)c3ccccc3C2=O)cc1	·	·	·	·	68*	·
Cc1ccc(S(=O)(=O)Nc2ccc3c(c2)CC(=O)N([C@H](C)CO)C[C@@H](C)[C@@H](CN(C)C(=O)Nc2c(C)noc2C)O3)cc1	-12	2	·	-6	1	0[16.7 µM]
C[C@@H]1CN([C@H](C)CO)C(=O)c2cc(NC(=O)Nc3ccc(F)cc3)ccc2O[C@@H](C)CCCCO[C@H]1CN(C)S(=O)(=O)c1ccccc1	88*	2	·	16	-2	48[16.7 µM]
COc1cc(OC)nc(-n2ncc(Br)c(Br)c2=O)n1	108*	·	11	48	·	-87
CC(=O)Nc1ccc2c(c1)C(=O)N(C)C[C@@H](C)[C@@H](CN(C)C(=O)NC(C)C)O2	·	·	-12	·	·	·
CCN(C[C@H]1N[C@@](C)(C(=O)OC)[C@H]2C(=O)N(Cc3ccccc3)C(=O)[C@@H]12)C(=O)Nc1ccc(Cl)cc1	-6	-1	8	9	·	64*
COCC#Cc1ccc(CC[C@H]2O[C@H]3CC[C@H](CO)O[C@H]3C[C@H]2NC(=O)Nc2c(C)noc2C)cc1	-16	-1	·	-37	1	·
C[C@@H]1CN([C@@H](C)CO)C(=O)Cc2cc(NC(=O)NC3CCCCC3)ccc2O[C@@H]1CN(C)S(=O)(=O)c1ccc(Cl)cc1	19	-5	·	20	-39	60*[16.7 µM]
COc1cc2c(c(OC)c1OC)[C@@]1(c3ccccc3)CCCC[C@H]1[C@@H]2NC(=O)C(F)(F)F	-16	-1	-11	-1	·	87*
O=C(CCN1CCCCC1)N1CCc2c([nH]c3ccccc23)C1c1cccnc1 (stereo unspecified)	13	8.9*	-7	0	1	14
COCCNC(=O)C[C@@H]1CC[C@H]2[C@H](COc3ccc(NC(=O)c4cnccn4)cc3C(=O)N2C)O1	-2	0	-4	4	2	·
CO[C@H]1CN(C)C(=O)c2cc(NC(C)=O)ccc2OC[C@H](C)N(S(=O)(=O)c2cn(C)cn2)C[C@H]1C	·	1	-2	6	-3	47[16.7 µM]
O=C(Nc1cc(Cl)cc(Cl)c1)C1CCC(=O)N1Cc1ccccc1Cl (stereo unspecified)	3	·	12	·	-20	53*
C[C@@H]1CN(C)C(=O)c2cccc(NS(C)(=O)=O)c2O[C@@H]1CN(C)C	·	·	0	·	·	·
SMILES	PAX8 inh HTS	CFTR F508del cor	FN deposit inh	EWS-Fli block	PGC1a acetyl inh	HIV Env fusion
CC[C@@]12C(=O)N(c3cccc(F)c3)C(=O)N1[C@H](c1ccc(F)cc1)[C@@H]1C(=O)N(C3CCCCC3)C(=O)[C@@H]12	·	·	·	·	-4	·
Cc1ccc(-n2ncc3c(N4CCN(c5ccccc5)CC4)ncnc32)c(C)c1	35	·	-5	·	-5	90*
COc1cccc(-c2nnc(NC(=O)c3ccc(S(=O)(=O)N4CC(C)OC(C)C4)cc3)o2)c1 (stereo unspecified)	27	·	-3	·	-5	55*
CCc1cccc(NC(=O)COC(=O)c2cc([N+](=O)[O-])ccc2N2CCOCC2)c1	16	9.1*	4	6	·	8
O=C(NC1CCCCC1)C(c1ccc2ncccc2c1)N(Cc1ccc2c(c1)OCO2)C(=O)c1ccc2c(c1)OCCO2 (stereo unspecified)	0	0	10	-5	96*	2
CCn1c(C(=O)N2CCCC(C(=O)NCCCc3ccccc3)C2)cc2sccc21 (stereo unspecified)	·	·	-2	·	·	66*
C[C@H]1CN([C@@H](C)CO)C(=O)Cc2cc(NC(=O)Nc3ccc4c(c3)OCO4)ccc2O[C@@H]1CN(C)Cc1ccc(-c2ccccc2)cc1	78*	3	·	-1	4	44[16.7 µM]
O=C(Cc1nc2ccccc2[nH]1)c1cccc([N+](=O)[O-])c1	62*	2	-5	46	·	73*
C#C[C@]1(O)CC[C@H]2[C@@H]3CCc4cc(OC5CCCC5)ccc4[C@H]3CC[C@@]21C	4	8.7*	-2	-1	-5	14
O=C(NC1Cc2ccccc2C1)[C@@H]1[C@@H](CO)[C@@H]2Cn3c(cccc3=O)[C@@H]2N1C(=O)C1CC1	·	-2	·	-3	·	·
C[C@@H]1CCCCO[C@H](CN(C)Cc2ccc(C(F)(F)F)cc2)[C@@H](C)CN([C@@H](C)CO)C(=O)c2cc(NS(=O)(=O)c3cccs3)ccc2O1	89*	-1	·	10	6	15[16.7 µM]
N#C/C(=C/c1ccc(-c2ccccc2)o1)c1nc(-c2cccs2)cs1	17	·	·	83*	·	3
CCCNC(=O)C[C@@H]1C[C@H]2c3cc(NC(=O)Nc4ccc(F)cc4)ccc3O[C@H]2[C@H](CO)O1	24	-3	·	5	-5	26[16.7 µM]
Cc1ccc(S(=O)(=O)Nc2ccc3c(c2)C(=O)N([C@H](C)CO)C[C@H](C)[C@@H](CN(C)C(=O)Nc2ccc(C(F)(F)F)cc2)OCCCC[C@@H](C)O3)cc1	-3	2	-11	0	0	-85[16.7 µM]
CO[C@H]1CN(C)C(=O)c2ccc(NC(=O)C3CC3)cc2OC[C@H](C)N(C(=O)c2ccccn2)C[C@H]1C	-4	-1	2	2	-7	-5[16.7 µM]
COc1cccc(NC(=O)N2C[C@@H](O)COC[C@H]3O[C@@H](CC(=O)NCc4ccccc4F)CC[C@@H]32)c1	·	0	2	·	8	·

Bioassay records deposited in PubChem BioAssay by Broad Institute.
